Source: PubChem
The list is not random: actives were taken first. Their share in the collection is about 4.5%.
OX1R antag-1 = blocks the human orexin 1 receptor | CHO/OX1R cells, Fluo-8 calcium fluorescence, orexin A | inhibition, % at 5 µM | 330,000 tested, 0.43% active | AID 434989;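 active = inhibition above its plate's threshold, mean inhibition of all tested compounds on the plate plus 3 SD, cut at about 37% in these data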;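 also: 0% = orexin A challenge wells and 100% = SB-334867-A antagonist wells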
Target sequence (O43613 whole entry, looked up): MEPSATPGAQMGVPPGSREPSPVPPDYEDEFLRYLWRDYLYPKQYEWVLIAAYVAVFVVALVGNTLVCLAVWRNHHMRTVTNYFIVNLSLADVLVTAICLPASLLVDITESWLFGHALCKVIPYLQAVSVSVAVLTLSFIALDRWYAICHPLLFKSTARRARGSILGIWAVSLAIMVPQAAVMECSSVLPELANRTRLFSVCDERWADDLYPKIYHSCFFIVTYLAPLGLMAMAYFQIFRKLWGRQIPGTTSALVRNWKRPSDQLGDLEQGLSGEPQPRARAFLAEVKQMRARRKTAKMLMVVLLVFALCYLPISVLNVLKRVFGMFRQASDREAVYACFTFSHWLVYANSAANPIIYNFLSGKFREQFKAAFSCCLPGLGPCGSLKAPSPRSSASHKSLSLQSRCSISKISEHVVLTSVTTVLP
GPR7 antag = blocks human GPR7 receptor signaling | P48145 | GPR7-expressing cells, fluorescence antagonist assay | inhibition, % at 4.4 µM | 290,000 tested, 1.1% active; in the data active = inhibition above about 16%, passing the limit was not always enough;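 also: cells stimulated with the agonist NPW; 0% = agonist with vehicle and 100% = vehicle without agonist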
OX1R antag-2 = blocks the human orexin 1 receptor; OX1R-expressing cells, FRET antagonist read-out; AID 485270; 330,000 tested, 1.8% active; O43613; inhibition, % at 6.6 µM; in the data active = inhibition mostly above about 38%, no sharp cut-off; inactive = mostly below about 40%;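 also: 0% = agonist challenge alone and 100% = reference antagonist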
CHO parental Ca = counter-screen: ATP calcium response change in parental CHO cells | parental CHO-K1, ATP-induced calcium, Fluo-8 fluorescence | inhibition, % at 5.6 µM | 330,000 tested, 0.63% active | AID 463079;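 active = inhibition above that plate's mean sample inhibition plus 3 SD, cut at about 26% in these data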;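 also: 0% = ATP-challenged DMSO wells and 100% = DMSO wells without ATP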
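Material: Parental CHO cells | Reagent: ATP | Compound dosing: Single nominal dose of 5.6 µM per compound | Detection: Intracellular calcium via Fluo-8 no-wash fluorescent dye | Read-out: % inhibition of ATP-induced calcium mobilization | Benchmarks: Low control ATP plus DMSO, high control DMSO only | Replicates: Singlicate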
TAAR1 antag = human TAAR1 antagonism; inhibition, % at 3 µM; Q96RJ0; 360,000 tested, 1.5% active; CHO RD-HGA16 TAAR1, Fluo-8 calcium fluorescence, antagonist; AID 624466;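 active = inhibition above a per-plate cutoff, the mean inhibition of test compounds on that plate plus 3 SD, cut at about 49% in these data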;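 also: 0% = DMSO plus EC80 beta-PEA response and 100% = DMSO alone without agonist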
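System: CHO RD-HGA16 cells bearing hTAAR1. Reagent: EC80 β-phenethylamine stimulus. Schedule: seeding 17-24 h prior, 75-min 37 °C, 30-min RT dye loading. Signal: Fluo-8 intracellular calcium dye fluorescence, real-time kinetic reads. Read-out: % inhibition from peak post-agonist over basal fluorescence ratio. Benchmarks: vehicle wells and EC80 agonist wells. Replicates: n of 1.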
TAAR1 ag = agonists of human TAAR1; CHO RD-HGA16 TAAR1, Fluo-8 calcium fluorescence; vehicle wells 0%, saturating PEA agonist 100%; activation, % at 3 µM; 360,000 tested, 0.99% active; AID 624467;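 active = activation above the mean activation of all test compounds in the run plus 3 SD, cut at about 38% in these data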
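Assay system: CHO-derived RD-HGA16 cells with stable Gα16 and human TAAR1; timing: 17-24 h seeding, 75 min 37 °C dye, 30 min RT; read-out: % activation from peak over basal fluorescence ratio, DMSO-to-PEA scaled; measured by: kinetic Fluo-8 calcium fluorescence; benchmarks: low control DMSO, high control PEA (EC100); doses: 3 µM single concentration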
Starred values were filed as active, the others as inactive.

Screening CCn1c(O)c(/C=N/N=C/c2ccc(OC)cc2)c2cc(C3=NNC(=O)CC3)ccc21 returned OX1R antag-1 -21, GPR7 antag -13, OX1R antag-2 5, CHO parental Ca 17, TAAR1 antag -6 and TAAR1 ag 1.
CCn1c(O)c(N=NC(=O)c2ccc(CSc3nncn3C)cc2)c2ccccc21 was read as OX1R antag-1 -20, GPR7 antag -14, OX1R antag-2 70*, CHO parental Ca -17, TAAR1 antag 1 and TAAR1 ag 9.
CN1CCN(S(=O)(=O)c2ccc(Br)c3nsnc23)CC1 was read as OX1R antag-1 -6, GPR7 antag -5, OX1R antag-2 65*, CHO parental Ca -10, TAAR1 antag 3 and TAAR1 ag 14.
`C=C(C1=CCN(S(=O)C(C)(C)C)[C@@H]1CCO)c1ccccc1` (stereo partly drawn) gave TAAR1 antag -14 and TAAR1 ag 1.
O=C(Nc1ccccc1)c1ccc2nc(-c3ccco3)c(-c3ccco3)nc2c1 was read as OX1R antag-1 71*, GPR7 antag -1, OX1R antag-2 102*, CHO parental Ca -24, TAAR1 antag 0 and TAAR1 ag 1.
`CC(C)Cn1c(N)c(C(=O)COC(=O)CC23CC4CC(CC(C4)C2)C3)c(=O)n(C)c1=O` gave OX1R antag-1 71*, GPR7 antag 21*, OX1R antag-2 58, CHO parental Ca 61*, TAAR1 antag 41 and TAAR1 ag 4.
Screening O=C(c1ccccc1)N1CCC2CCN(CCc3ccccc3)CC21 (stereo not drawn) returned TAAR1 antag -26 and TAAR1 ag 0.
For Cc1cccc(N2CCN(C(=O)CN3C(=O)NC4(CCCCCC4)C3=O)CC2)c1C the results were TAAR1 antag -8 and TAAR1 ag 1.
CC1=Nc2ccccc2/C1=C/c1c(N)n2c(S(=O)(=O)C(C)C)nsc2nc1=O was read as OX1R antag-1 -18, GPR7 antag -2, OX1R antag-2 9, CHO parental Ca -6, TAAR1 antag 6 and TAAR1 ag 2.
Screening CC(=O)c1c(C)[nH]c(C(=O)NCc2ccc(Cl)cc2)c1C returned TAAR1 antag -2 and TAAR1 ag 5.
For COC(=O)c1nc2nc(-c3cccs3)cc(C(F)(F)F)n2n1 the results were OX1R antag-1 -5, GPR7 antag -5, OX1R antag-2 77*, CHO parental Ca -4, TAAR1 antag 1 and TAAR1 ag 3.
For COc1ccccc1N(CC(=O)Nc1cc(S(=O)(=O)N(C)C)ccc1C)S(=O)(=O)c1cccs1 the results were OX1R antag-1 26, OX1R antag-2 34*, CHO parental Ca -16, TAAR1 antag 8 and TAAR1 ag 2.
`CCCCCCCCN1C(=O)[C@H](CC(=O)NCCCCc2ccccc2)C[C@@]2(C(=O)OCC)CCCC=C12` gave TAAR1 antag -27 and TAAR1 ag 3.
Screening COC(=O)N/N=C/c1cn(CCOc2ccc(OC)cc2)c2ccccc12 returned OX1R antag-1 -7, GPR7 antag 1, OX1R antag-2 6, CHO parental Ca -6, TAAR1 antag 50* and TAAR1 ag 1.
CC(=O)Nc1ccc(S(=O)(=O)N(C)CC(=O)Nc2ccc(Br)cc2F)cc1 was read as OX1R antag-1 -18, OX1R antag-2 20, CHO parental Ca 67*, TAAR1 antag 10 and TAAR1 ag 5.
`CC1=C/C(=C(/c2cc(C)c(O)c(Br)c2)c2ccccc2S(=O)(=O)O)C=C(Br)C1=O` gave OX1R antag-1 -6, GPR7 antag -6, OX1R antag-2 41*, CHO parental Ca 5, TAAR1 antag 0 and TAAR1 ag 0.
`CCN(CC)S(=O)(=O)c1ccc(NC(=O)C2c3ccccc3Oc3ccccc32)cc1` gave OX1R antag-1 10, GPR7 antag 4, OX1R antag-2 0, CHO parental Ca 7, TAAR1 antag 21 and TAAR1 ag 41*.
For COc1ccc(NS(=O)(=O)c2ccc(Cl)c(NC(=O)c3ccccc3F)c2)cc1 the results were OX1R antag-1 16, OX1R antag-2 49*, CHO parental Ca -11, TAAR1 antag 7 and TAAR1 ag -1.
`O=C(O)c1ccc(Nc2nc(-c3ccccc3)cs2)cc1` gave OX1R antag-1 22, GPR7 antag -9, OX1R antag-2 5, CHO parental Ca 3, TAAR1 antag 28 and TAAR1 ag 38*.
`Cc1ccc2nc(-c3cccc(SC4CCCCC4)c3)c(NC3CCCCC3)n2c1` gave OX1R antag-1 -15, OX1R antag-2 3, CHO parental Ca -20, TAAR1 antag -4 and TAAR1 ag 5.
O=C(Nc1nc2c(s1)CCc1ccccc1-2)c1cccs1 was read as OX1R antag-1 -48, GPR7 antag -10, OX1R antag-2 34, CHO parental Ca -20, TAAR1 antag -11 and TAAR1 ag -6.
For NC(=O)c1cc[n+](Cc2ccc([N+](=O)[O-])cc2)cc1 the results were OX1R antag-1 10, GPR7 antag -8, OX1R antag-2 52, CHO parental Ca 3, TAAR1 antag 13 and TAAR1 ag 2.
CCOC(=O)[C@@H](C)NS(=O)(=O)N(Cc1ccccc1)[C@H](C(=O)OC)C(C)C was read as OX1R antag-1 -10, OX1R antag-2 10, CHO parental Ca -15, TAAR1 antag 7 and TAAR1 ag 2.
Cc1cc(NC(=O)c2ccc(Br)o2)ccc1NC(=O)c1ccco1 was read as OX1R antag-1 -15, GPR7 antag -1, OX1R antag-2 7, CHO parental Ca -18, TAAR1 antag 8 and TAAR1 ag -1.
`CC(NC(=O)/C(C#N)=C/c1ccc(Cl)c([N+](=O)[O-])c1)c1ccccc1` (stereo not drawn) gave OX1R antag-1 -28, GPR7 antag -10, OX1R antag-2 28, CHO parental Ca -10, TAAR1 antag 21 and TAAR1 ag 39*.
For COCCN(C(=O)c1cc(-c2ccco2)nc2ccccc12)c1c(N)n(Cc2ccccc2)c(=O)[nH]c1=O the results were OX1R antag-1 -13, OX1R antag-2 5, CHO parental Ca -8, TAAR1 antag 10 and TAAR1 ag 16.
O=C(NCc1ccco1)c1cc([N+](=O)[O-])ccc1Cl was read as OX1R antag-1 -19, GPR7 antag 9, OX1R antag-2 64, CHO parental Ca -10, TAAR1 antag -25 and TAAR1 ag 1.
Screening Cc1ccc(Cl)cc1N1CCN(Cc2nnnn2Cc2ccco2)CC1 returned OX1R antag-1 -36, GPR7 antag -1, OX1R antag-2 17, CHO parental Ca -12, TAAR1 antag 3 and TAAR1 ag 10.
Screening COc1ccc(NC(=O)CCNS(=O)(=O)c2cccc3nsnc23)cc1 returned OX1R antag-1 -21, GPR7 antag -10, OX1R antag-2 52, CHO parental Ca -2, TAAR1 antag -4 and TAAR1 ag 3.
Screening O=C(/C=C/c1ccc([N+](=O)[O-])s1)N1CCCC1 returned OX1R antag-1 -18, GPR7 antag -3, OX1R antag-2 52*, CHO parental Ca -15, TAAR1 antag -1 and TAAR1 ag 4.
For O=C(c1ccc(=O)[nH]c1)N1CCN(S(=O)(=O)c2ccc3ccccc3c2)CC1 the results were OX1R antag-1 -4, OX1R antag-2 15, CHO parental Ca -9, TAAR1 antag -5 and TAAR1 ag -3.
